We go through 22 molecules from ChEMBL document CHEMBL1127491, “Sulfinosine congeners: synthesis and antitumor activity in mice of certain N9-alkylpurines and purine ribonucleosides” (J Med Chem, 1994).

The subject of one data set is L1210. As to the kind of experiment: Percentage of viable L1210 leukemia cells killed by single treatment with the compound. The data set is classed as ADME, cell-based. Conditions: mouse.
Data set [1] relates to Mus musculus. The data set can be described thus: Maximum soluble dosage which induces toxicity in mice when administered intraperitoneally was determined. The settings on record: in vivo, ip. In kind it is organism-based. The gist of the method: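 Drug was solubilized just before use and given as a single ip bolus at 0.01 mL/g, 24 h after ip inoculation of 1 x 10^6 L1210 cells in BD2F1 mice. This gave a dose 10 times the solubility (mg/mL) in mg/kg. Deaths were assigned to compound toxicity or leukemia by temporal pattern of death and necropsy findings.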

The species entered for data set [2] is Mus musculus. The data set can be described thus: Antileukemic activity in BD2F1 mice inoculated with 1 x 10E6 L1210 cells. The data set is classed as functional. An outline of the steps:
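BD2F1 mice were inoculated ip on day 0 with 1 x 10^6 L1210 cells and given one ip bolus 24 h later (0.01 mL/g; water or Me2SO vehicle; dose 10x solubility in mg/mL, lowered if lethally toxic). Controls got saline. Six mice per group. %T/C = mean treated life span / mean control life span x 100, pooled over four studies with 10 controls each.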

Turning to `CSc1nc(N)nc2c1ncn2[C@@H]1O[C@H](CO)[C@@H](O)[C@H]1O`, the Cells killed in the data set with L1210 was determined as 0%. The Dosage with Mus musculus [1] amounted to 37 mg/kg. Further, the T/C in the data set filed under Mus musculus [2] came out at 98%.

In the data set on L1210, `CCCCCn1cnc2c(SN)nc(N)nc21` had a Cells killed of 70%. Further, the Dosage in the data set with Mus musculus [1] stood at 47 mg/kg. The T/C in the data set filed under Mus musculus [2] was determined as 118%.

In the data set on L1210, `CCCCCCn1cnc2c(SN)nc(N)nc21` yielded a Cells killed of 87%. This molecule showed a Dosage with Mus musculus [1] of 105 mg/kg. In the data set filed under Mus musculus [2], this molecule gave a T/C of 119%.

As for `CCCCCCn1cnc2c(S)ncnc21`, in the data set with L1210, the Cells killed worked out at 87%. The Dosage in the data set on Mus musculus [1] turned out to be 44 mg/kg. The molecule further gave a T/C in the data set filed under Mus musculus [2] of 147%.

In the data set on Mus musculus [1], `CS(=O)(=O)c1nc(N)nc2c1ncn2[C@H]1C[C@H](O)[C@@H](CO)O1` gave a Dosage of 800 mg/kg.

`C[S+]([O-])c1nc(N)nc2c1ncn2[C@H]1C[C@H](O)[C@@H](CO)O1` (stereo partly drawn) came in with a Dosage with Mus musculus [1] of 800 mg/kg.

Turning to `CSc1nc(N)nc2c1ncn2[C@H]1C[C@H](O)[C@@H](CO)O1`, the Dosage in the data set on Mus musculus [1] turned out to be 800 mg/kg.

Regarding `CCCCCCn1cnc2c([S+](N)[O-])ncnc21` (stereo not drawn), the Dosage in the data set on Mus musculus [1] was 800 mg/kg.

`CCCCCn1cnc2c([S+](N)[O-])ncnc21` (stereo not drawn) came in with a Cells killed in the data set on L1210 of 90%. Moreover, in the data set on Mus musculus [1], the Dosage came to 480 mg/kg. This molecule yielded a T/C in the data set listed under Mus musculus [2] of 134%.

With `CCCCCCn1cnc2c(S)nc(N)nc21`, the Cells killed in the data set on L1210 is given as 72%. The Dosage with Mus musculus [1] was found to be 110 mg/kg. Moreover, the T/C in the data set listed under Mus musculus [2] was 118%.

As to `CCCCCCn1cnc2c([S+](N)[O-])nc(N)nc21` (stereo not drawn), the Cells killed in the data set on L1210 was 93%. In the data set on Mus musculus [1], this molecule had a Dosage of 460 mg/kg. Also, the T/C in the data set filed under Mus musculus [2] is 121%.

For the molecule `CCCCCn1cnc2c([S+](N)[O-])nc(N)nc21` (stereo not drawn), in the data set on L1210, the Cells killed turned out to be 72%. In the data set on Mus musculus [1], the Dosage was determined as 106 mg/kg. In addition, in the data set listed under Mus musculus [2], the T/C was found to be 117%.

Molecule `CCCCCn1cnc2c(S)ncnc21` had a Cells killed in the data set with L1210 of 91%. In the data set with Mus musculus [1], this molecule gave a Dosage of 41 mg/kg. For the same molecule, the T/C in the data set listed under Mus musculus [2] is recorded as 141%.

In the data set on L1210, `CCCCCn1cnc2c(S)nc(N)nc21` came in with a Cells killed of 92%. The same molecule gave a Dosage with Mus musculus [1] of 40 mg/kg. This molecule yielded a T/C in the data set listed under Mus musculus [2] of 149%.

Turning to `CCCCCCn1cnc2c(SN)ncnc21`, the Cells killed with L1210 is given as 75%. Besides, the Dosage in the data set with Mus musculus [1] turned out to be 410 mg/kg. The T/C in the data set filed under Mus musculus [2] is 116%.

Take `Nc1nc([S+](N)[O-])c2ncn(CCCCCCO)c2n1` (stereo not drawn): the Cells killed in the data set on L1210 stood at 96%. In the data set with Mus musculus [1], the Dosage was found to be 39 mg/kg. This molecule displayed a T/C in the data set listed under Mus musculus [2] of 139%.

Turning to `Nc1nc([S+]([O-])Cc2ccccc2)c2ncn(C3O[C@H](CO)[C@@H](O)[C@H]3O)c2n1` (stereo partly drawn), the Cells killed in the data set with L1210 was 97%. This molecule also showed a Dosage with Mus musculus [1] of 37 mg/kg. Also, the T/C in the data set listed under Mus musculus [2] was determined as 137%.

The molecule `NSc1nc(N)nc2c1ncn2C1O[C@H](CO)[C@@H](O)[C@H]1O` (stereo partly drawn) showed a Cells killed with L1210 of 99.8%. Besides, in the data set with Mus musculus [1], the Dosage turned out to be 22 mg/kg. The molecule further yielded a T/C in the data set filed under Mus musculus [2] of 170%.

In the data set with L1210, `Nc1nc([S+](N)[O-])c2ncn(C3O[C@H](CO)[C@@H](O)[C@H]3O)c2n1` (stereo partly drawn) gave a Cells killed of 99.8%. Also, in the data set with Mus musculus [1], the Dosage amounted to 173 mg/kg. The same molecule showed a T/C in the data set filed under Mus musculus [2] of 167%.

`C[S+]([O-])c1nc(N)nc2c1ncn2C1O[C@H](CO)[C@@H](O)[C@H]1O` (stereo partly drawn) yielded a Cells killed with L1210 of 71%. Moreover, the Dosage with Mus musculus [1] was 480 mg/kg. The T/C in the data set filed under Mus musculus [2] amounted to 114%.

In the case of `Nc1nc(S(=O)(=O)Cc2ccccc2)c2ncn(C3O[C@H](CO)[C@@H](O)[C@H]3O)c2n1` (stereo partly drawn), the Cells killed with L1210 came to 76%. The same molecule had a Dosage in the data set with Mus musculus [1] of 104 mg/kg. In the data set listed under Mus musculus [2], this molecule gave a T/C of 115%.

In the data set on L1210, `CS(=O)(=O)c1nc(N)nc2c1ncn2C1O[C@H](CO)[C@@H](O)[C@H]1O` (stereo partly drawn) displayed a Cells killed of 0%. In the data set on Mus musculus [1], this molecule had a Dosage of 104 mg/kg. This molecule displayed a T/C in the data set filed under Mus musculus [2] of 96%.

As usually defined, the T/C is the ratio of treated to control.
